PAX8 inh HTS – inhibitors of PAX8 transcriptional activity in RMG-I cells. RMG-I TPO-luciferase reporter, SteadyGlo, 24 h. inhibition, % at 12.6 µM. hit rate 1.2% among 360,000. AID 652154;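 active = mean replicate inhibition at least 60% with every replicate also reaching 60%; inconclusive = only one of the two criteria is met; inactive = mean below 60% and not all replicates reaching 60%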;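 also: luciferase light reporting Pax8 driven TPO promoter activity; plate controls were median of neutral control wells for no effect and mitoxantrone controls for full effect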
HIV Env fusion – blocks HIV Env-driven cell-cell fusion; HeLa-JRFL Env/CEM21 cell fusion, luciferase; inhibition, % at 12.3 µM; hit rate 1.1% among 360,000;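 active = mean replicate inhibition score of at least 50 and every replicate individually at or above 50; inconclusive = only one of the two criteria met; inactive = mean below 50 and not all replicates reaching 50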;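 also: 0% = plate neutral controls and 100% = maraviroc near 300 nM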
EWS-Fli block – inhibitors of EWS/Fli oncoprotein transcriptional activity. A673 NR0B1-luciferase reporter, viability-normalised. inhibition, % at 12.6 µM. hit rate 0.67% among 350,000. AID 651661;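 active = mean inhibition of at least 50% after viability correction, with every replicate also passing that limit; inconclusive = mean reaches 50% but only one of two replicates passes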;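 also: firefly luciferase signal divided by Alamar Blue viability fluorescence both relative to DMSO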
MLL AF4-AF9 inh – blocks AF4 peptide binding to human AF9. P42568. AlphaScreen, biotin-AF4 peptide binding to FLAG-AF9. inhibition, % at 10 µM. hit rate 0.47% among 350,000;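 active = every replicate reaching a set inhibition limit, whatever the replicate mean, cut at about 25% in these data; inconclusive = mean inhibition reaches that limit but some replicates miss it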;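 also: 0% = plate neutral control median and 100% = total signal loss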
Target sequence (P42568 whole entry, looked up): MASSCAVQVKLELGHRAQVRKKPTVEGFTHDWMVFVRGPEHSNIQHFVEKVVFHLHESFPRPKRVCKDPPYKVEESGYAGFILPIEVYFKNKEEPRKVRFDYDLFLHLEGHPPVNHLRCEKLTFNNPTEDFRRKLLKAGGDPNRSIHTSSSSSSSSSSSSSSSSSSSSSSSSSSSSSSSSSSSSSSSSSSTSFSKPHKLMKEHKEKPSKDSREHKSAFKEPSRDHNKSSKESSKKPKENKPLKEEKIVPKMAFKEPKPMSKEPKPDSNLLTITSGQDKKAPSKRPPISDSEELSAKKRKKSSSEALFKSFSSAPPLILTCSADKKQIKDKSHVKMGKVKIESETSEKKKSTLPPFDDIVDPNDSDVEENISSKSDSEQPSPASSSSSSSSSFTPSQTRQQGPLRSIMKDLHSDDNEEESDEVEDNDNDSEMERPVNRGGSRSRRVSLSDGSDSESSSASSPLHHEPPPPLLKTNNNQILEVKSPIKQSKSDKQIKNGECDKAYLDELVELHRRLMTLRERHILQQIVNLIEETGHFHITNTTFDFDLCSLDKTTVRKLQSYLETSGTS
FN deposit inh – fibronectin deposition inhibition | hit rate 0.086% among 350,000 | AH1F fibroblasts, Alexa488-fibronectin deposition fluorescence, overnight | inhibition, % at 12.6 µM;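 active = mean inhibition across replicates of 30% or more, regardless of how many single replicates reach that level; inconclusive = mean under 30% yet at least half of replicates reach 30%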;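 also: positive control wells lacked labelled fibronectin entirely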
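Material – AH1F fibroblast monolayer, labelled fibronectin deposition · Reagent – labelled fibronectin 24 nM · Timing – 1 h adhesion, overnight exposure · Measured by – fluorescence at 485 nm excitation, 525 nm emission · Read-out – inhibition of fibronectin deposition signal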
N-glyco inh – blocks N-linked glycosylation in D54 reporter cells; reporter increase, % at 12.5 µM; hit rate 0.23% among 360,000; D54 ERlucT glycosylation luciferase reporter, 24 h; percent of 100 nM tunicamycin response; AID 588692;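 active = mean luciferase reporter signal, scaled so untreated is 0 and the glycosylation-blocking control 100, at or above a set limit in every replicate; inconclusive = mean reaches the limit but not every replicate does; inactive = mean below the limit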;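 also: luciferase carries N-glycosylation sites so blocking glycosylation raises the light; 0% = median of neutral control wells and 100% = median of 100 nM tunicamycin wells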
* hit, by the source's call; ? = inconclusive; . = no result given; [ ] = dose if it differs, or a comment. Only some compounds are listed: those with a hit (about 2.5% of all), similar ones and a draw of the others.

SMILES | PAX8 inh HTS | HIV Env fusion | EWS-Fli block | MLL AF4-AF9 inh | FN deposit inh | N-glyco inh
COc1ccccc1N1CCN(C2=Nc3cccc4cccc2c34)CC1 | -123 | -105 | -103 | 30* | . | 2
COc1cccc(S(=O)(=O)Nc2ccc3c(c2)[C@@H]2C[C@H](CC(=O)NCc4ccc(Cl)cc4)O[C@@H](CO)[C@@H]2O3)c1 | 62* | 6[16.7 µM] | 23 | 0 | . | .
CCCN(C)C[C@H]1OCCCC[C@H](C)Oc2ccc(N(C)C)cc2C(=O)N([C@@H](C)CO)C[C@H]1C | 43 | 9[16.7 µM] | 2 | 9 | . | .
Cn1nnnc1Sc1ncnc2scc(-c3cccc(Br)c3)c12 | 91* | -106 | ? | 0 | -11 | -3
CCOC(=O)c1c(C)oc(=O)c(CC)c1O | 8 | -4 | -8 | 0 | 0 | 4
C[C@@H]1CCCCO[C@H](CN(C)Cc2ccc(C(F)(F)F)cc2)[C@@H](C)CN([C@H](C)CO)C(=O)c2cc(NC(=O)Nc3ccccc3)ccc2O1 | 20 | -12[16.7 µM] | 8 | . | 1 | .
C[n+]1c2n(c3ccccc31)N=C(c1ccc(Br)cc1)CS2 | . | 32 | . | . | -5 | 37*
Cc1cc(C(=O)Nc2cccc3c2O[C@H](CN(C)Cc2ccc(Oc4ccccc4)cc2)[C@@H](C)CN([C@H](C)CO)C3=O)n(C)n1 | 76* | 16[16.7 µM] | -17 | 7 | . | .
C[C@@H]1CCCCO[C@@H](CN(C)Cc2ccc(Cl)c(Cl)c2)[C@@H](C)CN([C@@H](C)CO)C(=O)c2cc(NC(=O)Nc3ccccc3)ccc2O1 | 81* | 13[16.7 µM] | 6 | 3 | -2 | .
COc1ccc(-c2c[n+](CC(=O)N3c4ccccc4Sc4ccccc43)c3n2CCC3)cc1 | 76* | 13 | 3 | 12 | 7 | -3
CCC1(O)CC2CN(CCc3c([nH]c4ccccc34)C(C(=O)OC)(c3cc4c(cc3OC)N(C=O)C3C(O)(C(=O)OC)C(OC(C)=O)C5(CC)C=CCN6CCC43C65)C2)C1 (stereo not given) | 83* | -8 | 44 | 8 | -29 | 3
O=C(Cc1ccccn1)NCC[C@H]1CC[C@H](NC(=O)Nc2ccc(C(F)(F)F)cc2)[C@H](CO)O1 | 69* | -6[16.7 µM] | -9 | 4 | -11 | .
Cn1c(C=O)c(C#CC(C)(C)O)c2ccccc21 | 74* | 40 | 2 | 2 | -8 | 1
CCN(CC)c1ccc(Nc2nc(N3CCOCC3)c3ccccc3n2)cc1 | 12 | 57* | . | . | 2 | -2
Cn1nnc2cc(NC(=O)Nc3ccccc3F)ccc21 | -155 | -53 | -10 | -1 | -7 | -10
C[C@H]1CN([C@@H](C)CO)C(=O)Cc2cc(NC(=O)Cn3cnnn3)ccc2O[C@H]1CN(C)Cc1ccc(Oc2ccccc2)cc1 | -31 | -20[16.7 µM] | 10 | 4 | 13 | .
O=c1ccn(Cc2ccccc2)cc1 | 14 | 6 | -1 | 0 | 5 | 2
COc1ccc(S(=O)(=O)N(C)C[C@H]2Oc3cc(C4=CCCC4)ccc3S(=O)(=O)N([C@@H](C)CO)C[C@H]2C)cc1 | . | 69*[16.7 µM] | 4 | -1 | 2 | .
CCSc1nc2ccccc2n1C(=O)/C=C\c1ccc(OC)c(OC)c1 | 70* | -337 | . | . | 11 | -9
COc1ccc(S(=O)(=O)Nc2ccc3c(c2)C(=O)N([C@@H](C)CO)C[C@H](C)[C@@H](CN(C)S(C)(=O)=O)O3)cc1 | . | 6[16.7 µM] | 1 | -10 | . | .
COC(=O)c1cccc(-c2ccc(C(c3c(C)[nH][nH]c3=O)c3c(C)[nH][nH]c3=O)o2)c1 | -15 | -7 | -14 | 0 | -1 | ?
O=C(NCCc1ccccc1F)c1ccc2c(c1)OCCO2 | 110* | 76* | 90* | -9 | 2 | -20
O=C(O)CSc1ncnc2scc(-c3ccc(Br)cc3)c12 | -8 | 4 | 2 | -3 | 10 | 0
COc1ccccc1OCCn1cc(C(=O)c2ccco2)c2ccccc21 | 2 | -5 | . | . | 4 | -2
CC(C)NC(=O)N(C)C[C@@H]1Oc2c(N)cccc2C(=O)N(C)C[C@H]1C | . | . | . | . | -9 | .
SMILES | PAX8 inh HTS | HIV Env fusion | EWS-Fli block | MLL AF4-AF9 inh | FN deposit inh | N-glyco inh
COc1ccc(NC(=O)N(C)C[C@@H]2Oc3cc(-c4ccc(C)cc4)ccc3S(=O)(=O)N([C@H](C)CO)C[C@H]2C)cc1 | . | -6[16.7 µM] | 29 | 4 | . | .
CCCC(=O)Nc1ccc2c(c1)C(=O)N(C)C[C@H](OC)[C@@H](C)CN(C(=O)CN(C)C)[C@H](C)CO2 | . | . | -4 | -5 | -21 | .
N#CCCN(C(=O)COC(=O)CCc1nc2ccccc2c(=O)[nH]1)c1ccc(F)cc1 | -5 | . | 0 | 1 | -14 | 1
COCC(=O)N1C[C@H](C)[C@@H](OC)CN(C)C(=O)c2cc(NC(=O)c3ccc(F)cc3)ccc2OC[C@@H]1C | . | . | 1 | 2 | 10 | .
Cc1ccccc1NC(=O)c1nc(S(C)(=O)=O)ncc1Cl | 18 | 28 | 74* | -11 | 4 | -14
CCc1nc2c(OCc3ccc(C(F)(F)F)cc3)cccn2c1N(C=O)Cc1ccc(OC)cc1 | -4 | 56* | 7 | 1 | 7 | 1
C[C@@H]1CN([C@H](C)CO)C(=O)c2cc(N(C)C)ccc2O[C@@H]1CN(C)Cc1ccccc1 | 6 | -3[16.7 µM] | -2 | -1 | . | .
CN(C)CC(=O)N1[C@H](CO)[C@@H](c2ccccc2)C12CN(C(=O)c1ccccc1)C2 | . | . | -1 | -1 | . | .
C[C@@H]1CCCCO[C@H](CN(C)Cc2ccc(Cl)c(Cl)c2)[C@@H](C)CN([C@@H](C)CO)C(=O)c2cc(NC(=O)Cc3ccccc3)ccc2O1 | 96* | -23[16.7 µM] | -2 | 1 | -11 | .
Cc1ccc(S(=O)(=O)N(C)C[C@H]2Oc3ccc(NS(=O)(=O)c4ccc(Cl)cc4)cc3C(=O)N([C@@H](C)CO)C[C@H]2C)cc1 | . | -58[16.7 µM] | 4 | 1 | . | .
CO[C@@H]1CN(C)C(=O)c2cc(NC(=O)c3ccccc3F)ccc2OC[C@@H](C)N(CC2CC2)C[C@@H]1C | 79* | . | 7 | -2 | 3 | .
C[C@@H]1CN([C@@H](C)CO)C(=O)c2c(c3ccccc3n2C)-c2ccccc2CO[C@@H]1CN(C)Cc1cccnc1 | 2 | -7[16.7 µM] | 7 | -4 | -6 | .
O=C(c1ccncc1)N1C[C@H]2[C@@H](c3ccccc31)[C@@H](CO)N2C(=O)c1ccncc1 | -16 | . | -3 | 0 | . | .
C[C@H](O)C#Cc1ccc2c(c1)O[C@@H](CN(C)Cc1ccc(-c3ccccc3)cc1)[C@@H](C)CN([C@@H](C)CO)S2(=O)=O | 89* | . | -14 | 2 | . | .
CN1CCN(C(=O)C[C@@H]2CC[C@@H]3[C@H](COC[C@@H](O)CN3CC3CCOCC3)O2)CC1 | -8 | 5[16.7 µM] | -3 | . | -2 | .

Source: PubChem
